Activity calls are given as the source filed them. No cut-off for these calls is given here.
Assays:
T98G = experiment: Antiproliferative activity against human T98G cells overexpressing AR assessed as reduction in cell viability incubated for 48 hrs by MTT assay; assay type: functional, cell-based
Procedure, shortened: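 MTT assay; 3000 cells/well in RPMI 1640 or DMEM with 10% FBS, seeded 24 h, then exposed 48 h to a range of concentrations in DMSO (final ≤0.1%); vehicle controls. MTT 1 mg/mL for 2 h at 37 °C, dye dissolved in DMSO, absorbance 570 nm; eight replicates; IC50 by nonlinear regression.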

U-87 MG = experiment: Antitumor activity against human U87 cells xenografted in nude mouse assessed as reduction in tumor size at 20 mg/kg, po administered thrice weekly for 14 days by vernier caliper method; assay type: functional, organism-based; conditions: U-87MG ATCC, time 14.0 day
Procedure, shortened: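 Male NCRNU nude mice, 5–6 weeks, 5 × 10^6 U87 cells in PBS injected subcutaneously into left and right flank (n = 4 mice, 8 tumors per group). Dosing began near 50 mm3: 20 mg/kg in PBS IP or oral, three times weekly for 14 days, vehicle DMSO. Calipers three times weekly, V = 2/3·d1·d2²; tumors weighed after CO2 euthanasia.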

[1] = biological target: Heat shock protein beta-1 (Homo sapiens) (UniProt P04792); experiment: Inhibition of HSP27 in human T98G cells assessed as AR accumulation in nucleus at 100 nM incubated for 12 hrs in presence of DHT by immunofluorescence analysis; assay type: cell-based
Procedure, shortened: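 T98G cells on coverslips, 24 h after seeding, were treated 12 h with 100 nM, DHT 10 nM, or both. Cells were fixed in 4% paraformaldehyde, permeabilized with 0.1% Triton X-100 and blocked with 1% BSA. They were stained 1 h each with AR and HSP27 primary and fluorescent secondary antibodies, with DAPI for nuclei.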

[2] = biological target: Heat shock protein beta-1 (Homo sapiens) (UniProt P04792); experiment: Inhibition of HSP27 in human U87 cells assessed as reduction in AR expression level at 50 to 100 nM in presence of MG132 by Western blot analysis; assay type: cell-based; conditions: dose 50-100 nM
Procedure, shortened: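 Cells were treated in six-well plates (with or without MG132 where stated), then lysed in RIPA with protease inhibitors. 50 μg protein was run on 10% SDS-PAGE and transferred to PVDF. Membranes were blocked in 5% milk/TBS-T, probed with AR or AR-V7 antibodies overnight at 4 °C, and detected by chemiluminescence. Densitometry was used; n = 3.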

Chain of Heat shock protein beta-1 (Homo sapiens) (P04792 whole entry): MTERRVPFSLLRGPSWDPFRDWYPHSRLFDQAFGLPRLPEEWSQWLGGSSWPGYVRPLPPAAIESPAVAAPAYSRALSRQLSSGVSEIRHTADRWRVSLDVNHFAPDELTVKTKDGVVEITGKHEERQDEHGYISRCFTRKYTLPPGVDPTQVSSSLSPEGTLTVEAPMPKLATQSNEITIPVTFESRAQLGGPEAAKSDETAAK

COc1ccc(C(=O)Nc2ccc(NS(C)(=O)=O)c(OCc3cc(OC)ccc3OC)c2)cc1
IC50 (T98G): 2.01 nM
Activity (U-87 MG): Active
inhibition [1]: inactive
inhibition [2]: inactive

Reference: ChEMBL document CHEMBL4706680, “Small-Molecule HSP27 Inhibitor Abolishes Androgen Receptors in Glioblastoma” (J Med Chem, 2021)
